Most compounds without a hit are left out; they make up all but 2.9% or so of the library.
SENP6 inh = blocks the human protease SENP6 | Q9GZR1 | Recombinant SENP6 catalytic domain, aminoluciferin luminescence | inhibition, % at 10 µM | 1.8% of 330,000 active | AID 2599;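 active means inhibition above about 50% at the single tested dose, limit read from the data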;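 further: plate controls were DMSO wells with enzyme for no effect and DMSO wells lacking enzyme for full effect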
SENP8 block-1 = inhibitors of human SENP8 protease. Q96LD8. recombinant SENP8, Nedd8 substrate fluorescence. inhibition, % at 20 µM. 0.64% of 360,000 active; in the data active means inhibition mostly above about 40%, no sharp cut-off; inactive means mostly below about 27%
HSP90 refold inh = blocks HSP90-mediated luciferase refolding in reticulocyte lysate | Rabbit reticulocyte lysate, luciferase refolding luminescence, 3 h | inhibition, % at 5.6 µM | 0.91% of 290,000 active;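 active means inhibition above the screen-wide mean plus 3 SD, computed separately per campaign, cut at about 16% in these data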;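 further: 0% = DMSO wells and 100% = 60 µM geldanamycin wells; inhibitors lower the luminescence because luciferase stays unfolded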
SENP1 FRET inh = blocks the human SENP1 SUMO protease catalytic domain; Q9P0U3; inhibition, % at 10 µM; recombinant SENP1 catalytic domain, CyPet-SUMO1-YPet FRET cleavage; 0.21% of 360,000 active;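 active means inhibition at least 30% at 10 µM, raw YFP signal under a set limit, fluorescence ratio 0.5 to 1.5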;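 further: 0% = enzyme with DMSO and 100% = no enzyme wells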
Target sequence (Q9P0U3 419-644 limits assumed): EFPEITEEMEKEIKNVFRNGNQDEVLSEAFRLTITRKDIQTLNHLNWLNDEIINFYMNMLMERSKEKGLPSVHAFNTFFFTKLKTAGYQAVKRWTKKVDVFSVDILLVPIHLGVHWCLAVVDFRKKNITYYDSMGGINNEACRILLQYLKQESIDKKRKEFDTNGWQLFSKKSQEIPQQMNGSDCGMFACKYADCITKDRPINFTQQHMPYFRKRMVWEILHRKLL
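Assay system: hSENP1 catalytic domain, recombinant. Amount: SENP1 enzyme, 20 pM final. Schedule: 50 min reaction, RT, dark. Technique: FRET, CFP and YFP emission. Control set: no-enzyme wells low, DMSO-plus-enzyme wells high control.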
SENP8 block-2 = inhibitors of human SENP8 protease | 1.2% of 330,000 active | purified SENP8, Z-RLRGG-aminoluciferin cleavage, luminescence | inhibition, % at 10 µM | AID 2540; in the data active means inhibition above about 50%
SENP7 block = SENP7 protease inhibition; 1.5% of 330,000 active; inhibition, % at 5 µM; Q9BQF6; recombinant SENP7, Z-RLRGG-aminoluciferin luminescence, 40 min;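 active means inhibition above about 50% at the single test dose, limit read from the data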;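 further: plate controls were DMSO with enzyme for no effect and no enzyme buffer wells for full effect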
HSP90 confirm = HSP90 inhibition, confirmation assay; AID 1846; 64% of 2,300 active; shares compounds with HSP90 refold inh; inhibition, % at 5.9 µM; rabbit reticulocyte lysate, luciferase refolding luminescence, 3 h; in the data active means inhibition above about 18%;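 further: 0% = vehicle wells and 100% = reference inhibitor wells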
FLuc counter = firefly luciferase inhibition, HSP90 counter-screen; purified native firefly luciferase, luminescence; 48% of 2,300 active; shares compounds with HSP90 refold inh; inhibition, % at 5.9 µM;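 active means inhibition above the mean inhibition of all tested sample wells plus 3 SD, cut at about 10% in these data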;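 further: 0% = DMSO with luciferase and 100% = wells lacking luciferase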
Target sequence (P08659 whole entry, looked up): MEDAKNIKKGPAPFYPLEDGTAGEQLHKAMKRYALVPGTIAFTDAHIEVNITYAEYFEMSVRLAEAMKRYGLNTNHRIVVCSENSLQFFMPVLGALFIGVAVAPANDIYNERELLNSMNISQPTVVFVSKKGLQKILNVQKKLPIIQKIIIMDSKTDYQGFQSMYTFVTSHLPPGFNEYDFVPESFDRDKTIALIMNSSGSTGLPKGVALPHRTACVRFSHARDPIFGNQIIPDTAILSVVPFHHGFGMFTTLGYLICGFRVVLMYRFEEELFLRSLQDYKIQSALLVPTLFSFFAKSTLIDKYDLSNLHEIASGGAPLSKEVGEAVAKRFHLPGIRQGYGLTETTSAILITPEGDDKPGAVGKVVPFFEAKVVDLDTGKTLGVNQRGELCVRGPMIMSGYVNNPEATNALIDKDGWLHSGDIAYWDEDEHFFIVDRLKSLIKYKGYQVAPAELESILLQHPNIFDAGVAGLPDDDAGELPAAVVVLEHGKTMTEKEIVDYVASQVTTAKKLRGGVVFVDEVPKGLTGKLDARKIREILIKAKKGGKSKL
SENP8 confirm = confirmation of human SENP8 protease inhibitors; inhibition, % at 12.5 µM; 40% of 6,200 active; shares compounds with SENP7 block; Recombinant SENP8, Z-RLRGG-aminoluciferin luminescence, 60 min;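 active means mean inhibition across replicates above about 50%, limit read from the data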
SENP6 confirm = human SENP6 inhibition, confirmed. shares compounds with SENP7 block. recombinant SENP6, Z-RLRGG-aminoluciferin luminescence. inhibition, % at 12.5 µM. 58% of 6,200 active. AID 488915
SENP7 conf = confirmation of human SENP7 protease inhibitors; shares compounds with SENP7 block; recombinant SENP7, Z-RLRGG-aminoluciferin luminescence, 40 min; inhibition, % at 12.5 µM; 69% of 6,200 active
Casp3 SENP sel = caspase-3 inhibition (SENP selectivity assay). shares compounds with SENP7 block. purified caspase-3, Z-DEVD-aminoluciferin luminescence, 60 min. inhibition, % at 12.5 µM. 60% of 6,200 active. AID 488918;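 active means mean inhibition above about 50%, limit read from the data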;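 further: plate controls were enzyme with DMSO for no effect and wells without caspase-3 for full effect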
Luc interf = luminescence interference (SENP counter-screen); shares compounds with SENP7 block; Pre-incubated SENP8/Z-RLRGG-aminoluciferin, luciferase luminescence interference; inhibition, % at 12.5 µM; 39% of 6,200 active; AID 488919;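 active means mean inhibition above about 50% when retested at one dose, limit read from the data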;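 further: plate controls were DMSO wells with completed reaction for no effect and substrate without enzyme for full effect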
An asterisk follows results filed as active; i = inactive; nt = no result shown.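 How the source made its calls, unless noted: active means mean inhibition above about 50% in the one-dose retest (limit read from the data); inactive means the rest.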

SMILES | SENP6 inh | SENP8 block-1 | HSP90 refold inh | SENP1 FRET inh | SENP8 block-2 | SENP7 block | HSP90 confirm | FLuc counter | SENP8 confirm | SENP6 confirm | SENP7 conf | Casp3 SENP sel | Luc interf
Cc1ccc(/C(N)=N/OC(=O)c2ccc(C)cc2Cl)cc1 | 80.5* | 10.3 | 27.7* | 2.1 | 70.3* | 85.1* | 60.2* | 56.1* | 62.7* | 63.2* | 88.6* | 56.9* | 24.6
Cc1ccc(/C=N/NC(=O)c2ccc(C(=O)N/N=C/c3ccc(C)s3)o2)s1 | -21.8 | i | -3.5 | -20.5 | -4.4 | -2.7 | nt | nt | nt | nt | nt | nt | nt
Cc1ccc2nc(-c3ccc(NC(=O)C4CCCO4)cc3)[nH]c2c1 (stereo not given) | 53.1* | -268.2 | 24.1* | 1.4 | 7.7 | 40.2 | 54.8* | 35.2* | 45.1 | 40.9 | 67.8* | 57.6* | 44.9
Cc1ccc(-c2nc3cc(C)c(Br)c(C)n3c2CC(C)(C)C)cc1 | nt | 13.1 | nt | 1.0 | nt | nt | nt | nt | nt | nt | nt | nt | nt
CC1CCN(C(=O)c2ccc3c(c2)C(=O)c2ccccc2-3)CC1 | nt | 16.3 | nt | 1.5 | nt | nt | nt | nt | nt | nt | nt | nt | nt
Cn1nc(C(C)(C)C)cc1C(=O)N1CCCCC1c1cc(C(=O)Nc2ccccc2)no1 (stereo not given) | nt | 5.8 | nt | 0.7 | nt | nt | nt | nt | nt | nt | nt | nt | nt
CC(=O)Nc1cccc(-c2nc3ccccc3s2)c1 | 47.3 | -58.4 | -3.6 | -1.8 | 21.5 | 33.6 | nt | nt | nt | nt | nt | nt | nt
COc1ccc(S(=O)(=O)N2CCN(C(=O)CCNC(=O)c3ccccc3Cl)CC2)cc1 | -4.2 | 2.4 | nt | -1.1 | 0.2 | 1.0 | nt | nt | nt | nt | nt | nt | nt
COc1cccc(/C=N/NC(=O)CNC(=O)/C=C\c2ccccc2)c1O | 8.8 | -72.0 | -1.0 | -3.1 | 10.2 | 13.8 | nt | nt | nt | nt | nt | nt | nt
Cc1c(F)cccc1NS(=O)(=O)c1ccc(N2CCCC2=O)cc1 | nt | 9.1 | nt | -6.3 | nt | nt | nt | nt | nt | nt | nt | nt | nt
Cc1ccc(CNC(=O)CCS(=O)(=O)c2ccc3c(c2)CC(C)N3C(=O)C2CC2)cc1 (stereo not given) | 8.8 | 8.9 | -1.9 | 0.1 | 9.9 | -9.0 | nt | nt | nt | nt | nt | nt | nt
O=C(Nc1nc2ccc(S(=O)(=O)N3CCCC3)cc2s1)c1cccs1 | 25.8 | -301.2 | 0.7 | 2.4 | -6.5 | 0.8 | nt | nt | nt | nt | nt | nt | nt
CCCCN1C(=O)c2ccc(C(=O)Nc3cccc(C)c3C)cc2C1=O | -4.3 | 12.4 | 4.5 | 2.2 | -1.5 | 4.1 | nt | nt | nt | nt | nt | nt | nt
O=C(/C=C/c1ccccc1)Nc1ccc2c(c1)OCCO2 | 74.3* | 11.2 | 32.3* | 2.7 | 66.9* | 75.0* | 51.4* | 47.9* | 74.0* | 71.2* | 87.7* | 64.7* | 74.9*
O=C(Cn1cnc2cc([N+](=O)[O-])ccc2c1=O)NC1CCS(=O)(=O)C1 (stereo not given) | 5.8 | -4.2 | 2.0 | -13.7 | 5.8 | 1.4 | nt | nt | nt | nt | nt | nt | nt
Cc1cccc(/C(N)=N/OC(=O)c2ccc(Cl)cc2Cl)c1 | 94.2* | 14.6 | 21.4* | 1.7 | 97.3* | 98.3* | 37.4* | 49.7* | 99.1* | 100.3* | 103.1* | 98.9* | 95.5*
Brc1ccc(CSc2nnc3ccccn23)cc1 | -4.5 | -46.2 | -0.5 | 0.5 | -4.7 | 1.5 | nt | nt | nt | nt | nt | nt | nt
CCc1sc(C(=O)Nc2ncccc2O)cc1C | 69.1* | -2.9 | 22.3* | 2.3 | 34.2 | 65.8* | 52.1* | 41.6* | 62.0* | 59.1* | 86.8* | 82.6* | 64.3*
Cc1cc(C(=O)Nc2nnc(C(F)(F)F)s2)no1 | -7.1 | -21.5 | 0.0 | -0.2 | -6.4 | 10.0 | nt | nt | nt | nt | nt | nt | nt
COc1ccc(C(=O)O/N=C(\N)c2ccccc2)c(OC)c1 | 91.8* | 9.2 | 50.8* | 1.3 | 82.0* | 81.5* | 36.7* | 26.3* | 76.0* | 69.3* | 89.4* | 84.7* | 71.6*
COc1ccc(-c2nc3ccccc3s2)cc1O | 96.9* | i | 37.7* | -2.8 | 95.4* | 99.9* | 77.7* | 71.7* | 98.0* | 98.8* | 102.3* | 95.5* | 98.0*
O=C(Nc1ccc2c(c1)OCCO2)c1ccccc1 | 67.8* | 5.3 | 24.4* | 2.2 | 60.7* | 79.0* | 27.0* | 17.1* | 4.2 | 61.0* | 90.3* | 87.1* | 67.6*
CC1CN(c2nc3c(c(=O)n(Cc4ccc(Cl)cc4)c(=O)n3C)n2C)CC(C)O1 (stereo not given) | -0.9 | 10.9 | 0.5 | 3.0 | 0.6 | 7.2 | nt | nt | nt | nt | nt | nt | nt
O=C(NC1CCCCCCC1)c1ccc(CNc2c(N3CCOCC3)c(=O)c2=O)cc1 | 0.7 | 14.2 | -3.1 | -1.1 | -5.4 | 5.9 | nt | nt | nt | nt | nt | nt | nt
CCc1ccc(C(=O)Nc2nc(C)cs2)s1 | 76.1* | -16.7 | 42.9* | -0.3 | 63.0* | 81.8* | 56.0* | 51.5* | 76.7* | 73.2* | 92.9* | 77.9* | 77.4*
SMILES | SENP6 inh | SENP8 block-1 | HSP90 refold inh | SENP1 FRET inh | SENP8 block-2 | SENP7 block | HSP90 confirm | FLuc counter | SENP8 confirm | SENP6 confirm | SENP7 conf | Casp3 SENP sel | Luc interf
Cc1ccccc1C(=O)Nc1ccc2c(c1)OCCO2 | 63.1* | 17.4 | 43.4* | 2.1 | 55.1* | 68.7* | 45.0* | 34.0* | 53.3* | 52.2* | 84.3* | 84.8* | 66.7*
C/C(=N\NC(=O)c1ccccc1O)c1cccs1 | 0.8 | -35.6 | 23.4* | -40.8 | 18.2 | 60.7* | 40.3* | 44.3* | 50.4* | 45.1 | 77.6* | 85.1* | 57.5*
Cc1nc(NC(=O)c2cccc(Cl)c2)sc1C(=O)N1CCCCC1 | 71.5* | -39.8 | 34.2* | -4.7 | 56.6* | 68.0* | 48.2* | -15.6 | 1.7 | 30.2 | 6.2 | 2.8 | 10.1
Cc1ccc(Nc2nc(N)c3ccccc3n2)cc1C | -10.0 | -100.6 | 26.3* | 0.4 | 93.2* | 91.8* | 53.5* | 36.8* | 94.5* | 95.5* | 100.7* | 93.6* | 96.0*
COc1ccc(-c2cc3nc4n(c(=O)c3s2)CCC4)cc1 | 95.4* | -337.0 | 29.8* | -0.3 | 91.3* | 96.1* | 80.2* | 67.7* | 11.6 | 62.3* | 80.7* | 76.0* | 12.1
CC(=O)Nc1ccc(NC2=C/C(=N/S(=O)(=O)c3cccs3)c3ccccc3C2=O)cc1 | 92.8* | 68.8* | 54.9* | 2.2 | 79.2* | 54.1* | 66.9* | -8.2 | 90.0* | 95.5* | 85.2* | 51.1* | 2.1
